Tests used:
[1] = molecular target: Epidermal growth factor receptor (Homo sapiens, UniProt P00533); assay: Inhibition of wild type EGFR (unknown origin)
[2] = molecular target: Tyrosine-protein kinase ABL1 (Homo sapiens) (UniProt P00519); assay: Inhibition of ABL (unknown origin) using fluorescence labeled peptide as substrate at 10 uM by IMAP assay relative to control
Summary of the method: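 IMAP fluorescence-polarization kinase assay: fluorescently labelled substrate peptide phosphorylated, then captured by trivalent-metal nanoparticles, slowing rotation. Compound at 10 µM, triplicates, percent inhibition reported.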

[3] = molecular target: T1, Hepatocyte growth factor receptor (Homo sapiens, UniProt P08581); assay: Inhibition of c-MET (unknown origin) using fluorescence labeled peptide as substrate at 10 uM by IMAP assay relative to control
Summary of the method: (§1)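 IMAP fluorescence-polarization kinase assay at 10 µmol/L compound, run in triplicate by a contract lab. A fluorescently labeled substrate peptide is phosphorylated, then nanoparticles carrying trivalent metal bind the phosphopeptide and slow its rotation. Read-out is fluorescence polarization, expressed as percent inhibition.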

[4] = molecular target: T2, Proto-oncogene tyrosine-protein kinase Src (Homo sapiens, UniProt P12931); assay: Inhibition of SRC (unknown origin) using biotinylated peptide as substrate at 10 uM by TR-FRET assay relative to control
T2 sequence (P12931 2-536 limits assumed): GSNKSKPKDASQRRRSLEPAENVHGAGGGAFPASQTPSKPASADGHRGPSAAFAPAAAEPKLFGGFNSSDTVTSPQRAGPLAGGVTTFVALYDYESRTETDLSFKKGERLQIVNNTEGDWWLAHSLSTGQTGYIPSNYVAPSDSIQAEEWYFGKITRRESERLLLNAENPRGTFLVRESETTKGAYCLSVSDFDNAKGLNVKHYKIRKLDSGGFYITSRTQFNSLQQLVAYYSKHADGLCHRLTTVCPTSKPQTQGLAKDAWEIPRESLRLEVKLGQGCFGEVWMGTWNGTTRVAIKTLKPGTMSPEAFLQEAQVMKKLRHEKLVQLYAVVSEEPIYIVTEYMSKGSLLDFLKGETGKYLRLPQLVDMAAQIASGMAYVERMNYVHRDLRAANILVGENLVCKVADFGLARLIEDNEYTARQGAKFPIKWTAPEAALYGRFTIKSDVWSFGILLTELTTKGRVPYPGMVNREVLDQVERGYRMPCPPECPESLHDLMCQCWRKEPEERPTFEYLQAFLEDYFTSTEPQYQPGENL

[5] = molecular target: T3, Aurora kinase A (Homo sapiens) (UniProt O14965); assay: Inhibition of AurA (unknown origin) using biotinylated peptide as substrate at 10 uM by TR-FRET assay relative to control
T3 sequence (whole entry): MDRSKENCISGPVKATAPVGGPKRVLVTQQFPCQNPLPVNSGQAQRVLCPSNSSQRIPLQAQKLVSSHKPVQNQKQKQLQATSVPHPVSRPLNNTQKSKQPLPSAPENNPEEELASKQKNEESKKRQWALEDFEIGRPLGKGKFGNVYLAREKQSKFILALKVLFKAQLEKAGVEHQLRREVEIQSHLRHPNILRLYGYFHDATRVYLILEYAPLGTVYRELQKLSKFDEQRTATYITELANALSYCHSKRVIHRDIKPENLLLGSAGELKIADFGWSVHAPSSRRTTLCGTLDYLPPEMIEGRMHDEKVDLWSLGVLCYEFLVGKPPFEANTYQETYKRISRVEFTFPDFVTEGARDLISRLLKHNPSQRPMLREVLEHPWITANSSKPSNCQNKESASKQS

[6] = molecular target: Platelet-derived growth factor receptor beta (Homo sapiens) (UniProt P09619); assay: Inhibition of PDGFRbeta (unknown origin) using fluorescence labeled peptide as substrate at 10 uM by IMAP assay relative to control; summary of the method: as §1
Chain of Platelet-derived growth factor receptor beta (Homo sapiens) (P09619 whole entry): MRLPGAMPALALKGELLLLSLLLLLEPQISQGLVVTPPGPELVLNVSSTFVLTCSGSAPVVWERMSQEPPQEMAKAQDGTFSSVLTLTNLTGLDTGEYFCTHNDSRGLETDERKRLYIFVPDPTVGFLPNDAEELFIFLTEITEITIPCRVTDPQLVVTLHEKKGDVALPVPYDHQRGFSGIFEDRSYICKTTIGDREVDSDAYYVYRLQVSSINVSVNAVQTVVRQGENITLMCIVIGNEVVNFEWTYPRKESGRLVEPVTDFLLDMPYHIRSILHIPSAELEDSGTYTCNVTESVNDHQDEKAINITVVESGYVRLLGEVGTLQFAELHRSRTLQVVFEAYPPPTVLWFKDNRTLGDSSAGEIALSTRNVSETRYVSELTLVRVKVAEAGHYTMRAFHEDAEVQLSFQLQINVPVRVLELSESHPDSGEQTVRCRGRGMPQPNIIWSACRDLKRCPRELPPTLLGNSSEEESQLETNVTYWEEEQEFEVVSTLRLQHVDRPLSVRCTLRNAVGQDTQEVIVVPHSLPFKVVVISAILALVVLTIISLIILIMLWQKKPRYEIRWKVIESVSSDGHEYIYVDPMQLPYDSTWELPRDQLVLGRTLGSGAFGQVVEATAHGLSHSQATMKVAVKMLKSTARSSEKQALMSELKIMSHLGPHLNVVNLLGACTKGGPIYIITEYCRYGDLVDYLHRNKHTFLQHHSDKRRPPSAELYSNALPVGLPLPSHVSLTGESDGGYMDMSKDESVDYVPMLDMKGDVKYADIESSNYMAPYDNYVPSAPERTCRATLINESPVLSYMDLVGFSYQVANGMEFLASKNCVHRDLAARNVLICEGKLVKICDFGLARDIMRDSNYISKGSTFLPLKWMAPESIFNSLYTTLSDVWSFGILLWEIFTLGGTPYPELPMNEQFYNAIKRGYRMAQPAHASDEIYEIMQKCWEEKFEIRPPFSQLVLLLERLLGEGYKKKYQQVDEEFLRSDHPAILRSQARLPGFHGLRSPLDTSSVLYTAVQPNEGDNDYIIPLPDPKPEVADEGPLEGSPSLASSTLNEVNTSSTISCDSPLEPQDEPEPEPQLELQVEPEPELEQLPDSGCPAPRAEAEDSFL

[7] = Ratio of IC50 for antimigratory activity against human MDA-MB-231 cells after 3.5 hrs by microscopy based Boyden chamber assay to IC50 for inhibition of AXL (unknown origin)
[8] = molecular target: Angiopoietin-1 receptor (Homo sapiens) (UniProt Q02763); assay: Inhibition of TIE2 (unknown origin) using fluorescence labeled peptide as substrate at 10 uM by IMAP assay relative to control; summary of the method: as §1
Chain of Angiopoietin-1 receptor (Homo sapiens) (Q02763 whole entry): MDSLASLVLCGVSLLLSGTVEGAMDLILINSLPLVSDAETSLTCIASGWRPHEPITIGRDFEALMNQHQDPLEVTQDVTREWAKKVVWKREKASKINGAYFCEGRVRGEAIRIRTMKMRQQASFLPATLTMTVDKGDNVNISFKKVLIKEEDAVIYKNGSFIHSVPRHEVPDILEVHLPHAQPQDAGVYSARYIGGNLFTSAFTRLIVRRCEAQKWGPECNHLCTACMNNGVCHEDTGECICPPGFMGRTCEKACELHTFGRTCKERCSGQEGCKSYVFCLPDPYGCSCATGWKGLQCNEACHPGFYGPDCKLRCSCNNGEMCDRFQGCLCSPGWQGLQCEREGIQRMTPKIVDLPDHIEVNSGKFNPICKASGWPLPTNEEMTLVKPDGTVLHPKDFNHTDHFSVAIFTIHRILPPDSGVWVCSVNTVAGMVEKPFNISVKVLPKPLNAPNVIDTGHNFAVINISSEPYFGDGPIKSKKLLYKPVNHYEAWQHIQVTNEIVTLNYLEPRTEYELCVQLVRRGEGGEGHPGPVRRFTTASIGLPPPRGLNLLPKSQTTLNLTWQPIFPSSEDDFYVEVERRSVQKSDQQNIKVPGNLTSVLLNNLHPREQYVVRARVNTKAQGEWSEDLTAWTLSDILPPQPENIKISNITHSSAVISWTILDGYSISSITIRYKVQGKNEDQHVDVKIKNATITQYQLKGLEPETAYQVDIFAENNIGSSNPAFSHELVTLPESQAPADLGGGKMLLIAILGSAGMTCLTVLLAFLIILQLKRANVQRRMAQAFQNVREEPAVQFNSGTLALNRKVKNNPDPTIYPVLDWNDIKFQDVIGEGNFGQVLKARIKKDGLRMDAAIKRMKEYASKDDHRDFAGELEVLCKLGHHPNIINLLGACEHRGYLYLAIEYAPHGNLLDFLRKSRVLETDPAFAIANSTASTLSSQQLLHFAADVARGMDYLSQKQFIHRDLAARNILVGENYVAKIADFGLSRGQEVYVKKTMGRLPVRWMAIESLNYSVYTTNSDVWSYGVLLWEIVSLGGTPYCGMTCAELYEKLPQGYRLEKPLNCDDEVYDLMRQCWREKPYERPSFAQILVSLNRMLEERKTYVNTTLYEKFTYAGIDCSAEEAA

[9] = molecular target: Vascular endothelial growth factor receptor 2 (Homo sapiens) (UniProt P35968); assay: Inhibition of VEGFR2 (unknown origin) using biotinylated peptide as substrate at 10 uM by TR-FRET assay relative to control
[10] = molecular target: T2, Proto-oncogene tyrosine-protein kinase Src; assay: Inhibition of SRC (unknown origin)
[11] = molecular target: Mast/stem cell growth factor receptor Kit (Homo sapiens) (UniProt P10721); assay: Inhibition of cKIT (unknown origin) using biotinylated peptide as substrate at 10 uM by TR-FRET assay relative to control
Chain of Mast/stem cell growth factor receptor Kit (Homo sapiens) (P10721 whole entry): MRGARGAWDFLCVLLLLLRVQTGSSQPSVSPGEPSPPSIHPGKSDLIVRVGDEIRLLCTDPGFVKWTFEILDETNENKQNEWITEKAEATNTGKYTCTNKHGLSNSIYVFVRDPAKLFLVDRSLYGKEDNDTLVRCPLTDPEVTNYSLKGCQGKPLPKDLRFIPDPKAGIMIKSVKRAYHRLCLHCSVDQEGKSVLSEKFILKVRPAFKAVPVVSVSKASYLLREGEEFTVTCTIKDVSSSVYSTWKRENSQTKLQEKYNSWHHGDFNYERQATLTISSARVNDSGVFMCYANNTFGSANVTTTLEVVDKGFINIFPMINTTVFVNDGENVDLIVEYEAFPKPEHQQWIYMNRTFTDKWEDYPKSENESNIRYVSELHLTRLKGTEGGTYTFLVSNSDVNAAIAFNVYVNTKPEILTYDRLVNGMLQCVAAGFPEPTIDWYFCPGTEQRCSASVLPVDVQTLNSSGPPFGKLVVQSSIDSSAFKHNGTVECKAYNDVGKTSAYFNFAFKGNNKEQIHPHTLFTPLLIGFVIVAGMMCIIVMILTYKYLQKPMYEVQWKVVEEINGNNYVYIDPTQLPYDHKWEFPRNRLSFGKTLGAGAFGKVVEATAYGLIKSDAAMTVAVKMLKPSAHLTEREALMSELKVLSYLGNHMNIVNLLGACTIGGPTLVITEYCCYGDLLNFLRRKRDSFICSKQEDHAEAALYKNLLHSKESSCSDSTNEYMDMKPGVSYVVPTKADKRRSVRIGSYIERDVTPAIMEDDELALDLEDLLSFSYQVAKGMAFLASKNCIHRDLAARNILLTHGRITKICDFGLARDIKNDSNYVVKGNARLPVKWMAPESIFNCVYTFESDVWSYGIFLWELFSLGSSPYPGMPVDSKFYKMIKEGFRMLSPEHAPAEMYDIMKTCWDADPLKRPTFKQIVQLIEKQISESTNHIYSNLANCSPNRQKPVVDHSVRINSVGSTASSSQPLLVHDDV

[12] = molecular target: Mast/stem cell growth factor receptor Kit (Homo sapiens) (UniProt P10721); assay: Inhibition of cKIT (unknown origin) using fluorescence labeled peptide as substrate at 10 uM by IMAP assay relative to control; summary of the method: as §1
[13] = molecular target: T4, Tyrosine-protein kinase receptor UFO (Homo sapiens, UniProt P30530); assay: Inhibition of AXL (unknown origin)
T4 sequence (P30530 whole entry): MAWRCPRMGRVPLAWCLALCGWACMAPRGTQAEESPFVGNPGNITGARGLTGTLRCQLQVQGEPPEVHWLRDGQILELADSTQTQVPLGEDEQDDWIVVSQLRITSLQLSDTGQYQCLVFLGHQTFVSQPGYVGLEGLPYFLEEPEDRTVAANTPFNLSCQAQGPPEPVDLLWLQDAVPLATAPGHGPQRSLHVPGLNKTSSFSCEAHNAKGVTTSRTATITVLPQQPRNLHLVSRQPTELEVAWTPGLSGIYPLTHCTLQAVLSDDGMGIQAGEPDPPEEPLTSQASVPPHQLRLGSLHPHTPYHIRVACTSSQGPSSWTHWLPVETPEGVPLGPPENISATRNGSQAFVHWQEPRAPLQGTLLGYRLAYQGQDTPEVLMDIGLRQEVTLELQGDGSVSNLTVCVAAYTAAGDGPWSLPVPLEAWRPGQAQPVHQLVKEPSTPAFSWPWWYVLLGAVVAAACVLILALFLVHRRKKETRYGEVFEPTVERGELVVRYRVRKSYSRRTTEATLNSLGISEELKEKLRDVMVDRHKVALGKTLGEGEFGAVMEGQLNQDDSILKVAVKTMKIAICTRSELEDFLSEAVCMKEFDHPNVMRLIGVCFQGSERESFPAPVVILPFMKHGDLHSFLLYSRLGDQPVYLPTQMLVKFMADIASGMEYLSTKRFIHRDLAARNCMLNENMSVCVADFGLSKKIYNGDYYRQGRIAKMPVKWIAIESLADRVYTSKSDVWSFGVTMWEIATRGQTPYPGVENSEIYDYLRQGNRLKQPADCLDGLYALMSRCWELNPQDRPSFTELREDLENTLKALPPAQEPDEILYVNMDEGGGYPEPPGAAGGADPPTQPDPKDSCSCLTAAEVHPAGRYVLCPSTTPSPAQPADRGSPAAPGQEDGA

[14] = tested on: MDA-MB-231; assay: Antimigratory activity against human MDA-MB-231 cells assessed as inhibition of large cell aggregate formation after 5 hrs by matrigel assay; assay type: functional, cell-based; conditions: MDA-MB-231, 5 h
Summary of the method: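 MDA-MB-231 cells (7000/well) seeded on polymerized 3 mg/mL Matrigel (set ≥16 h at 37°C) in serum-free medium; inhibitor added at seeding, aggregates forming over 5 h.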

[15] = molecular target: Platelet-derived growth factor receptor beta (Homo sapiens) (UniProt P09619); assay: Inhibition of PDGFRbeta (unknown origin) using biotinylated peptide as substrate at 10 uM by TR-FRET assay relative to control
[16] = molecular target: T4, Tyrosine-protein kinase receptor UFO; assay: Inhibition of AXL (unknown origin) phosphorylation after 1 hr by ELISA
[17] = molecular target: Tyrosine-protein kinase receptor UFO (Homo sapiens) (UniProt P30530); assay: Inhibition of AXL (unknown origin) using biotinylated peptide as substrate at 10 uM by TR-FRET assay relative to control
[18] = molecular target: Tyrosine-protein kinase ABL1 (Homo sapiens) (UniProt P00519); assay: Inhibition of ABL (unknown origin) using biotinylated peptide as substrate at 10 uM by TR-FRET assay relative to control
[19] = molecular target: Tyrosine-protein kinase receptor UFO (Homo sapiens) (UniProt P30530); assay: Inhibition of AXL (unknown origin) using fluorescence labeled peptide as substrate at 10 uM by IMAP assay relative to control; summary of the method: as §1
[20] = molecular target: Vascular endothelial growth factor receptor 2 (Homo sapiens) (UniProt P35968); assay: Inhibition of VEGFR2 (unknown origin) using fluorescence labeled peptide as substrate at 10 uM by IMAP assay relative to control; summary of the method: as §1
[21] = molecular target: T1, Hepatocyte growth factor receptor; assay: Inhibition of c-MET (unknown origin)

Chain of Epidermal growth factor receptor (P00533 whole entry): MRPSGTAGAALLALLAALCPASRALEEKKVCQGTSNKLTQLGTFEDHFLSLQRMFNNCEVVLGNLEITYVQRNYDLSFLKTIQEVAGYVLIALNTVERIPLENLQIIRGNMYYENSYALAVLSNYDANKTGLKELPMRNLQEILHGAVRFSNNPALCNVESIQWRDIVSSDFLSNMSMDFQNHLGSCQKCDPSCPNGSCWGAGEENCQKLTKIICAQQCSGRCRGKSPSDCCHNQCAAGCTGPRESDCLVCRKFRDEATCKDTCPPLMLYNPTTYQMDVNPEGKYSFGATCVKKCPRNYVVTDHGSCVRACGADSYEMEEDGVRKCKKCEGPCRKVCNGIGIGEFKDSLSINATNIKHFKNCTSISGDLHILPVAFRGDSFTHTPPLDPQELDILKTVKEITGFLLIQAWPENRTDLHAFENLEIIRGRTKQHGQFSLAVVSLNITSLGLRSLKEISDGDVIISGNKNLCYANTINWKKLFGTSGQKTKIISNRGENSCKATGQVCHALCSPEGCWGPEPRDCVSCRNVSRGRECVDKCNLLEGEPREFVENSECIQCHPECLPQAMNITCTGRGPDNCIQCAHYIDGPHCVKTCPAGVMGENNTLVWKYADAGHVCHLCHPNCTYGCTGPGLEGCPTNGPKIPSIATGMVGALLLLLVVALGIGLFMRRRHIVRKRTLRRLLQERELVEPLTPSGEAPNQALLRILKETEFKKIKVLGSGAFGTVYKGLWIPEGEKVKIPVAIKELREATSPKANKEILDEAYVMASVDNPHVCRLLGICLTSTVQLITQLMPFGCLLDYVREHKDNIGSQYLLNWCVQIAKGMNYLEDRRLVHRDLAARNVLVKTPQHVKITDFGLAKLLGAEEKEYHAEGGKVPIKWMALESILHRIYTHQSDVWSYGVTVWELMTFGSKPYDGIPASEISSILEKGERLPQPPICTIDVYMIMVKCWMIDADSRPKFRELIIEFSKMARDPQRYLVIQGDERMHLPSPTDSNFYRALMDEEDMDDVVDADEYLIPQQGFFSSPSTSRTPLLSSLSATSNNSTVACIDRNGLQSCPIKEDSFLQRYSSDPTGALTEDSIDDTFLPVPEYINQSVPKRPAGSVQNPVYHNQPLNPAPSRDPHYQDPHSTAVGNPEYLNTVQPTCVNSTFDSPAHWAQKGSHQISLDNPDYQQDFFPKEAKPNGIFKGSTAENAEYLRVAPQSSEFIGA

Row | IC50 [1] | Efficacy [2] | Efficacy [3] | Efficacy [4] | Efficacy [5] | Efficacy [6] | Efficacy [8] | Efficacy [9] | IC50 [10] | Efficacy [11] | Efficacy [12] | IC50 [13] | IC50 [14] | Efficacy [15] | IC50 [16] | Efficacy [17] | Efficacy [18] | Efficacy [19] | Efficacy [20] | Compound | Ratio IC50 [7] | also measured
1 | 0.281 µM | 83 to 100% | 83 to 100% | 83 to 100% | 83 to 100% | 83 to 100% | 83 to 100% | 83 to 100% | 0.544 µM | 83 to 100% | 83 to 100% | 0.021 µM | 0.158 µM | 83 to 100% | 0.021 µM | 83 to 100% | 83 to 100% | 83 to 100% | 83 to 100% | COc1cc2c(Oc3ccc(NS(=O)(=O)c4ccccc4C(F)(F)F)cc3F)ccnc2cc1OCCCN1CCN(C)CC1 | >50 | IC50 [21]: 0.488 µM
2 | 0.178 µM | 83 to 100% | 83 to 100% | 83 to 100% | 83 to 100% | 83 to 100% | 83 to 100% | 83 to 100% | 0.044 µM | 83 to 100% | 83 to 100% | 0.035 µM | 0.156 µM | 83 to 100% | 0.035 µM | 83 to 100% | 83 to 100% | 83 to 100% | 83 to 100% | COc1cc2c(Oc3ccc(NS(=O)(=O)c4c(F)cccc4F)cc3F)ccnc2cc1OCCCN1CCN(C)CC1 | >50 | IC50 [21]: 0.127 µM
3 | 0.149 µM | 83 to 100% | 83 to 100% | 83 to 100% | 83 to 100% | 83 to 100% | 83 to 100% | 83 to 100% | 0.088 µM | 83 to 100% | 83 to 100% | 0.027 µM | 0.158 µM | 83 to 100% | 0.027 µM | 83 to 100% | 83 to 100% | 83 to 100% | 83 to 100% | COc1cc2c(Oc3ccc(NS(=O)(=O)c4cc(F)ccc4F)cc3F)ccnc2cc1OCCCN1CCN(C)CC1 | >50 | IC50 [21]: 0.358 µM

Row | Compound | IC50 [1] | Efficacy [2] | Efficacy [3] | Efficacy [4] | Efficacy [5] | Efficacy [6] | Efficacy [8] | Efficacy [9] | IC50 [10] | Efficacy [11] | Efficacy [12] | IC50 [13] | IC50 [14] | Efficacy [15] | IC50 [16] | Efficacy [17] | Efficacy [18] | Efficacy [19] | Efficacy [20] | Ratio IC50 [7] | also measured
4 | COc1cc2c(Oc3ccc(NS(=O)(=O)c4cc(F)ccc4F)cc3F)ccnc2cc1OCCCN1CCCC(C)C1 (centres undefined) | 1.13 µM | 83 to 100% | 83 to 100% | 83 to 100% | 83 to 100% | 83 to 100% | 83 to 100% | 83 to 100% | 0.113 µM | 83 to 100% | 83 to 100% | 0.028 µM | 0.185 µM | 83 to 100% | 0.028 µM | 83 to 100% | 83 to 100% | 83 to 100% | 83 to 100% | >50 | IC50 [21]: 1.31 µM
